Blank lines part the entries; values can stand above or below the compound they belong to.
What was measured:
[1] = biological target: Phosphatidylinositol 4,5-bisphosphate 3-kinase catalytic subunit alpha isoform (Homo sapiens, UniProt P42336); test: Inhibition of N-terminal GST-fused full-length human PI3Kalpha (1 to 1068 residues) expressed in baculovirus expression system using PIP2 as substrate incubated for 1 hr in presence of ATP by ADP-Glo assay
[2] = biological target: Phosphatidylinositol 4,5-bisphosphate 3-kinase catalytic subunit gamma isoform (Homo sapiens, UniProt P48736); test: Inhibition of human PI3Kgamma expressed in baculovirus infected Sf21 insect cells by ADP-Glo assay
HCT-116 = test: Antiproliferative activity against human HCT-116 cells assessed as inhibition of cell proliferation incubated for 96 hrs by MTT assay; type: functional, cell-based; conditions: HCT-116, 96 h
[3] = biological target: T1, Phosphatidylinositol 4,5-bisphosphate 3-kinase catalytic subunit delta isoform (Homo sapiens, UniProt O00329); test: Inhibition of N-terminal 6xHis-tagged recombinant full-length human PI3Kdelta expressed in baculovirus infected Sf21 insect cells by ADP-Glo assay
T1 sequence (O00329 whole entry): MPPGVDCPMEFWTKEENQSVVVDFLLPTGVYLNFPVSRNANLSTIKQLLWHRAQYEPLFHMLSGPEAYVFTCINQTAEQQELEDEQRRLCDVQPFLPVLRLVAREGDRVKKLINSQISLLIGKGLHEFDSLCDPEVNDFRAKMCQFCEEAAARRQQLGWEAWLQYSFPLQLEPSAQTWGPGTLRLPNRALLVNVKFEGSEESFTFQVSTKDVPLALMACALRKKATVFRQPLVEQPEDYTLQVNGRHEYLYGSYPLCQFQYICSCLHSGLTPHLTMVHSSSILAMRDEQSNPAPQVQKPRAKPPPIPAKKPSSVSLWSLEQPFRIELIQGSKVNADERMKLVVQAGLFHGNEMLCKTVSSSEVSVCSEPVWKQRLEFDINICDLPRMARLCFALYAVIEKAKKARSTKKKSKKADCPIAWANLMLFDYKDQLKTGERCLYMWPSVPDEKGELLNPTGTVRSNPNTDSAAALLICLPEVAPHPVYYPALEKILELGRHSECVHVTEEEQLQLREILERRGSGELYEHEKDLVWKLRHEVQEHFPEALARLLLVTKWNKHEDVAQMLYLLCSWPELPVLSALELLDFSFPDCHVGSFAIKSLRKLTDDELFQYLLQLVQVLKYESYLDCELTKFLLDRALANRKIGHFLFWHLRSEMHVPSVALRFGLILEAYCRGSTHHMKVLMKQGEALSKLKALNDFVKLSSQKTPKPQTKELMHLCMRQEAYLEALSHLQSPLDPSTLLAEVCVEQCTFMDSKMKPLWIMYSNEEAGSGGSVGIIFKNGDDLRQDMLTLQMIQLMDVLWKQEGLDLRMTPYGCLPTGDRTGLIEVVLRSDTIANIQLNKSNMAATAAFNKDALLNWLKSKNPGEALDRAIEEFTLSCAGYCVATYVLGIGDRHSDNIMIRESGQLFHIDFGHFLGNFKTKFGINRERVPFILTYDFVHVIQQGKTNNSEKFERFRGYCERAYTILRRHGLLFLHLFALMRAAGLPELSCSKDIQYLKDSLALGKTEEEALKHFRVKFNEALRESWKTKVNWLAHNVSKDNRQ

[4] = biological target: Phosphatidylinositol 4,5-bisphosphate 3-kinase catalytic subunit beta isoform (Homo sapiens, UniProt P42338); test: Inhibition of N-terminal 6xHis-tagged recombinant, full length human PI3Kbeta by ADP-Glo assay
U-87 MG [5] = test: Antiproliferative activity against human U-87 MG cells assessed as inhibition of cell proliferation incubated for 96 hrs by MTT assay; type: functional, cell-based, U-87MG ATCC
[6] = Toxicity in BALB/c mouse xenografted with human U-87 MG cells assessed as body weight loss at 40 mg/kg/day, ip for 16 days; type: organism-based; conditions: in vivo, 384 h, time 16 day
Method in brief: (§1)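 U87-MG xenograft mice treated once tumours averaged ~100 mm³. Dosing was 40 mg/kg/day intraperitoneally, once daily for 16 days. Tumour volume and body weight of each mouse were recorded on days 1, 4, 8, 11, 15 and 17.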

[7] = Metabolic stability in rat liver assessed as intrinsic clearance […] measured upto 60 mins in presence of NADPH by LC-MS/MS analysis; type: ADME; conditions: read-out: CLH
[8] = Metabolic stability in rat liver microsomes assessed as intrinsic clearance […] measured upto 60 mins in presence of NADPH by LC-MS/MS analysis; type: ADME, Microsome; conditions: read-out: CLH
[9] = Toxicity in BALB/c mouse xenografted with human U-87 MG cells assessed as drug tolerance at 40 mg/kg/day, ip for 16 days; type: organism-based; conditions: in vivo, 384 h, time 16 day; method in brief: as §1
[10] = Toxicity in BALB/c mouse xenografted with human U-87 MG cells assessed as animal mortality at 40 mg/kg/day, ip for 16 days; type: organism-based; conditions: in vivo, 384 h, time 16 day; method in brief: as §1
[11] = Metabolic stability in rat liver microsomes assessed as compound remaining […] measured upto 60 mins by LC-MS/MS analysis; type: ADME, Microsome; conditions: read-out: Stability
U-87 MG [12] = test: Antitumor activity against human U-87 MG cells xenografted in BALB/c mouse assessed as tumor growth inhibition at 40 mg/kg/day, ip for 16 days relative to control; type: functional, U-87MG ATCC; conditions: 384 h, time 16 day, read-out: TGI
Method in brief: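 U87-MG xenografts in mice; dosing began once mean tumor volume reached about 100 mm³. Given 40 mg/kg/day intraperitoneally, once daily for 16 days.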

[13] = Metabolic stability in rat liver microsomes assessed as compound remaining […] measured upto 60 mins in presence of NADPH by LC-MS/MS analysis; type: ADME, Microsome; conditions: read-out: Stability
[14] = Metabolic stability in rat liver microsomes assessed as half life […] measured upto 60 mins in presence of NADPH by LC-MS/MS analysis; type: ADME, Microsome

Sequence of Phosphatidylinositol 4,5-bisphosphate 3-kinase catalytic subunit beta isoform (P42338 whole entry, canonical isoform): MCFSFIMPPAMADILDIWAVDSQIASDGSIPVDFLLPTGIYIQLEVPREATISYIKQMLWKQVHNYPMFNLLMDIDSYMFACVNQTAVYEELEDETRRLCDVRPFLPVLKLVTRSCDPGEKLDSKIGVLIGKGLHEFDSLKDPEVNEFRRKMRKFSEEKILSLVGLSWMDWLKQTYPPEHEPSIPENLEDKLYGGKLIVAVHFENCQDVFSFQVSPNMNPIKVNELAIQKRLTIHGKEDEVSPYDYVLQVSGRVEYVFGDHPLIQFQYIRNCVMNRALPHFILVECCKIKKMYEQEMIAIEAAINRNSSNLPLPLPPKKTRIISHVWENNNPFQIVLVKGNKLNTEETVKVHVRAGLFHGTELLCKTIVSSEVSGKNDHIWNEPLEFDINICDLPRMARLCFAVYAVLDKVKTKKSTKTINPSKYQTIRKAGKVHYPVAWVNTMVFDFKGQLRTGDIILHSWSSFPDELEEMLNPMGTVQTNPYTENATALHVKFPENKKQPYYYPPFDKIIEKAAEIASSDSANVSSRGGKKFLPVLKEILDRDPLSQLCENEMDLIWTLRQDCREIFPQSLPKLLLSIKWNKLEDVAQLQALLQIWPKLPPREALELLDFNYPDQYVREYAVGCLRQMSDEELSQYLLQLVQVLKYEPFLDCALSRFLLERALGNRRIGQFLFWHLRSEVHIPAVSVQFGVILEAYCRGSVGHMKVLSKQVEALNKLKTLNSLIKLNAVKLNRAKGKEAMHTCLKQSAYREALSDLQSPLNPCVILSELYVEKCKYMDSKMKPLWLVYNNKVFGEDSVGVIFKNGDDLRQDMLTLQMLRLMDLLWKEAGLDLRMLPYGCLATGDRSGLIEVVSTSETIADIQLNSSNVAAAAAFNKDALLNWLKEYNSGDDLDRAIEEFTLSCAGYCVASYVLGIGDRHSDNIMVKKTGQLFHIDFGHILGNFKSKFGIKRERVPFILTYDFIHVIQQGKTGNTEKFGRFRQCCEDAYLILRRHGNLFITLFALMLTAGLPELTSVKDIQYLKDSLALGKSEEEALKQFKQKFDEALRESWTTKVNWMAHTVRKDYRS
Sequence of Phosphatidylinositol 4,5-bisphosphate 3-kinase catalytic subunit alpha isoform (P42336 whole entry, the tested form may be a part, canonical isoform): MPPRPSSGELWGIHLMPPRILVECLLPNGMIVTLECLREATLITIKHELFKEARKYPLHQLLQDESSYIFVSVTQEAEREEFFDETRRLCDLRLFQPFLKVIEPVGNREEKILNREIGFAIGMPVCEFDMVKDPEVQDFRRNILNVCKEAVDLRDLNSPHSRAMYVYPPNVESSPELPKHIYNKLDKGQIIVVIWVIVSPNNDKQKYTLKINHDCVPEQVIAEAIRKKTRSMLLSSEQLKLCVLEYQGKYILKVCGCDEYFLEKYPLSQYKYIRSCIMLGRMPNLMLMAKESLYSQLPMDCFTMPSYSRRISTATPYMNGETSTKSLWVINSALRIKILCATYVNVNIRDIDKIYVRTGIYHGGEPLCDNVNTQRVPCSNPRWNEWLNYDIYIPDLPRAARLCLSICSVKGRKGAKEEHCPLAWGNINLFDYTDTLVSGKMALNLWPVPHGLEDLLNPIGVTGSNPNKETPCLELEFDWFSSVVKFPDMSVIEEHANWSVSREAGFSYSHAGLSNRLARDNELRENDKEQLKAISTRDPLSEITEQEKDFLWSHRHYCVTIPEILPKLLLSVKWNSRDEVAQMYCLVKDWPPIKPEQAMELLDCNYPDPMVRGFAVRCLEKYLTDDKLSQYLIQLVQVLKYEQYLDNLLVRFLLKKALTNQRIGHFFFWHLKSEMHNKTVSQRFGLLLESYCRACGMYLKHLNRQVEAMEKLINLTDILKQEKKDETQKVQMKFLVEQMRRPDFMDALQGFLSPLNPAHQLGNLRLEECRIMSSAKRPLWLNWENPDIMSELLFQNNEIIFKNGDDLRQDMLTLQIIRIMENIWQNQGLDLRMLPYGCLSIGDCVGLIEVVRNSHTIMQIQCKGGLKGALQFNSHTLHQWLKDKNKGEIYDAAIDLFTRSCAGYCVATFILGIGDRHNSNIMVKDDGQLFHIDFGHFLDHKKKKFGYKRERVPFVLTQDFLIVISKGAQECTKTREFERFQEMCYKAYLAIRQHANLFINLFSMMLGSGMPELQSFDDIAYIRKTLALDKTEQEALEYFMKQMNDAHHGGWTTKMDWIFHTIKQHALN
Sequence of Phosphatidylinositol 4,5-bisphosphate 3-kinase catalytic subunit gamma isoform (P48736 whole entry, canonical isoform): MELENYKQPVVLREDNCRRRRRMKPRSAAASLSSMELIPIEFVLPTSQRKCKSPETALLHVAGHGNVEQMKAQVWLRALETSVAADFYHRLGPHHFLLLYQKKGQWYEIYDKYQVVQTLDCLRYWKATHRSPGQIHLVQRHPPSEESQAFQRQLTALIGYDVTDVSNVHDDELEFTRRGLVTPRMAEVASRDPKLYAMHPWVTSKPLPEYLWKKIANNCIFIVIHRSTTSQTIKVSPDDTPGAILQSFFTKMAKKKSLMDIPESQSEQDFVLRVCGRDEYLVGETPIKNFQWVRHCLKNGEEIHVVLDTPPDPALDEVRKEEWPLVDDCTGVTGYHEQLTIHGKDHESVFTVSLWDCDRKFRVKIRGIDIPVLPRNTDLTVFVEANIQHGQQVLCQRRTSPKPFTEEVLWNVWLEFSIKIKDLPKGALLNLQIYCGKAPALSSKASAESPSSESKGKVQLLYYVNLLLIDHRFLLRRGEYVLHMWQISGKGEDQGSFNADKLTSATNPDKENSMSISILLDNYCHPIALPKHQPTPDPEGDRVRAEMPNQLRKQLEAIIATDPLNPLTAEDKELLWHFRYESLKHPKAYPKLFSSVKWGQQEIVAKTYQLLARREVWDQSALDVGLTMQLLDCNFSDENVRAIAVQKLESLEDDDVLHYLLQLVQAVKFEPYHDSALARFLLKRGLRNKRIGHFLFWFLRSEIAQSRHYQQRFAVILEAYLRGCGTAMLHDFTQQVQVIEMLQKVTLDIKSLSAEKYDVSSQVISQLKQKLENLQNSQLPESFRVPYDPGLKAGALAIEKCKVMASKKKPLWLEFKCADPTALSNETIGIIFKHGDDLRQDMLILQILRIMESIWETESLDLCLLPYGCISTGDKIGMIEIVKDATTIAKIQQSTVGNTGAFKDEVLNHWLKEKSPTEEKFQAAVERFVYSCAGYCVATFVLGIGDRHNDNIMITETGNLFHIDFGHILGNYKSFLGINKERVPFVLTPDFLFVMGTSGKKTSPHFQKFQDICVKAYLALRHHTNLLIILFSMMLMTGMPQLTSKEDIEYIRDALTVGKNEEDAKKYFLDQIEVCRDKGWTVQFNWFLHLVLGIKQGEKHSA

SMILES: COc1cccc2c1nc(C(F)F)n2-c1nc(N2CCOCC2)nc(N2CCN(C(=S)SCCN3CCCCC3)CC2)n1
- IC50 [1]: 42 nM

SMILES: COc1cccc2c1nc(C(F)F)n2-c1nc(N2CCOCC2)cc(N2CCN(C(=S)SCC(=O)N(C)C)CC2)n1
- IC50 [2]: 33 nM
- IC50 (HCT-116): 2200 nM
- IC50 [1]: 1.8 nM
- IC50 [3]: > 50 nM
- IC50 [4]: > 50 nM
- IC50 (U-87 MG [5]): 2040 nM

SMILES: COc1cccc2c1nc(C(F)F)n2-c1nc(N2CCOCC2)nc(N2CCN(C(=S)SCCN3CCOCC3)CC2)n1
- IC50 [1]: 29 nM

SMILES: COc1cccc2c1nc(C(F)F)n2-c1nc(N2CCOCC2)nc(N2CCN(C(=S)SCC(=O)N3CCCC3)CC2)n1
- IC50 [1]: 0.9 nM

SMILES: COc1cccc2c1nc(C(F)F)n2-c1nc(N2CCOCC2)nc(N2CCN(C(=S)SCC(=O)N3CCN(S(C)(=O)=O)CC3)CC2)n1
- IC50 [2]: 42 nM
- Activity [6]: Non-Toxic
- CLint scaled [7]: 116 mL/min/kg
- microsomal CLint [8]: 64 µL/min/mg
- Activity [9]: Non-Toxic
- IC50 (HCT-116): 830 nM
- IC50 [1]: 1.2 nM
- Activity [10]: Non-Toxic
- IC50 [3]: > 50 nM
- remaining at 1 h [11]: 68.2%
- inhibition in vivo at 40 mg/kg/day (U-87 MG [12]): 42%
- remaining at 1 h [13]: 11.2%
- IC50 [4]: > 50 nM
- half-life [14]: 21.5 min
- IC50 (U-87 MG [5]): 1250 nM

SMILES: COc1cccc2c1nc(C(F)F)n2-c1nc(N2CCOCC2)cc(N2CCN(C(=S)SCC(=O)NC3CCCCC3)CC2)n1
- IC50 [1]: 12 nM

SMILES: FC(F)c1nc2ccccc2n1-c1nc(N2CCOCC2)nc(N2CCOCC2)n1 [ZSTK-474]
- Activity [6]: Non-Toxic
- CLint scaled [7]: 97 mL/min/kg
- microsomal CLint [8]: 54 µL/min/mg
- Activity [9]: Non-Toxic
- IC50 (HCT-116): 710 nM
- Activity [10]: Non-Toxic
- remaining at 1 h [11]: 100%
- inhibition in vivo at 40 mg/kg/day (U-87 MG [12]): 72%
- remaining at 1 h [13]: 19.6%
- half-life [14]: 25.7 min
- IC50 (U-87 MG [5]): 130 nM

SMILES: COCCSC(=S)N1CCN(c2cc(N3CCOCC3)nc(-n3c(C(F)F)nc4c(OC)cccc43)n2)CC1
- IC50 [1]: 17 nM

SMILES: COc1cccc2c1nc(C(F)F)n2-c1nc(N2CCOCC2)nc(N2CCN(C(=S)SCC(=O)N3CCN(C)CC3)CC2)n1
- IC50 (HCT-116): 980 nM
- IC50 [1]: 1.4 nM
- IC50 (U-87 MG [5]): 1670 nM

SMILES: COc1cccc2c1nc(C(F)F)n2-c1nc(N2CCOCC2)nc(N2CCN(C(=S)SCC(=O)NC3CCC3)CC2)n1
- IC50 [1]: 1.6 nM

SMILES: COc1cccc2c1nc(C(F)F)n2-c1nc(N2CCOCC2)nc(N2CCN(C(=S)SCC(=O)N3CCN(C4CCCC4)CC3)CC2)n1
- IC50 [1]: 2.5 nM

SMILES: CCN(CC)C(=O)CSC(=S)N1CCN(c2cc(N3CCOCC3)nc(-n3c(C(F)F)nc4c(OC)cccc43)n2)CC1
- IC50 [1]: 1.3 nM

SMILES: COc1cccc2c1nc(C(F)F)n2-c1nc(N2CCOCC2)nc(N2CCN(C(=S)SCCN3CCCC3)CC2)n1
- IC50 [1]: 20 nM

SMILES: COc1cccc2c1nc(C(F)F)n2-c1nc(N2CCOCC2)nc(N2CCN(C(=S)SCC(N)=O)CC2)n1
- IC50 [1]: 1.6 nM

SMILES: COc1cccc2c1nc(C(F)F)n2-c1nc(N2CCOCC2)nc(N2CCN(C(=S)SCC(=O)N3CCOCC3)CC2)n1
- IC50 (HCT-116): 1110 nM
- IC50 [1]: 0.7 nM
- IC50 (U-87 MG [5]): 600 nM

SMILES: COc1cccc2c1nc(C(F)F)n2-c1nc(N2CCOCC2)cc(N2CCN(C(=S)SCCN3CCN(C)CC3)CC2)n1
- IC50 [1]: 120 nM

The remaining compounds from weak to strong by IC50 [1], led by results:

- IC50 [1]: 81 nM
SMILES: COc1cccc2c1nc(C(F)F)n2-c1nc(N2CCOCC2)cc(N2CCN(C(=S)SCCN3CCOCC3)CC2)n1

- IC50 [1]: 63 nM
SMILES: COc1cccc2c1nc(C(F)F)n2-c1nc(N2CCOCC2)nc(N2CCN(C(=S)SCCN(C)C)CC2)n1

- IC50 [1]: 38 nM
SMILES: CCN(CC)CCSC(=S)N1CCN(c2nc(N3CCOCC3)nc(-n3c(C(F)F)nc4c(OC)cccc43)n2)CC1

- IC50 [1]: 34 nM
SMILES: COc1cccc2c1nc(C(F)F)n2-c1nc(N2CCOCC2)cc(N2CCN(C(=S)SCCN(C)C)CC2)n1

- IC50 [1]: 34 nM
SMILES: COc1cccc2c1nc(C(F)F)n2-c1nc(N2CCOCC2)cc(N2CCN(C(=S)SCC(=O)NC3CCCC3)CC2)n1

- IC50 [1]: 21 nM
SMILES: COCCSC(=S)N1CCN(c2nc(N3CCOCC3)nc(-n3c(C(F)F)nc4c(OC)cccc43)n2)CC1

- IC50 [1]: 9.1 nM
SMILES: COc1cccc2c1nc(C(F)F)n2-c1nc(N2CCOCC2)nc(N2CCN(C(=S)SCCN3CCN(C)CC3)CC2)n1

- IC50 [1]: 5.1 nM
SMILES: COc1cccc2c1nc(C(F)F)n2-c1nc(N2CCOCC2)nc(N2CCN(C(=S)SCC(=O)NC3CCCCC3)CC2)n1

- IC50 [1]: 3.3 nM
SMILES: COc1cccc2c1nc(C(F)F)n2-c1nc(N2CCOCC2)cc(N2CCN(C(=S)SCC(=O)NC3CCC3)CC2)n1

- IC50 [1]: 2.8 nM
SMILES: COc1cccc2c1nc(C(F)F)n2-c1nc(N2CCOCC2)nc(N2CCN(C(=S)SCC(=O)NC3CCCC3)CC2)n1

- IC50 [1]: 2.7 nM
SMILES: COc1cccc2c1nc(C(F)F)n2-c1nc(N2CCOCC2)cc(N2CCN(C(=S)SCC(=O)NC3CC3)CC2)n1

- IC50 [1]: 2.5 nM
SMILES: COc1cccc2c1nc(C(F)F)n2-c1nc(N2CCOCC2)cc(N2CCN(C(=S)SCC(N)=O)CC2)n1

- IC50 (HCT-116): 1230 nM
- IC50 [1]: 1.4 nM
- IC50 (U-87 MG [5]): 1990 nM
SMILES: COc1cccc2c1nc(C(F)F)n2-c1nc(N2CCOCC2)cc(N2CCN(C(=S)SCC(=O)N3CCCC3)CC2)n1

- IC50 [1]: 1.4 nM
SMILES: COc1cccc2c1nc(C(F)F)n2-c1nc(N2CCOCC2)nc(N2CCN(C(=S)SCC(=O)NC3CC3)CC2)n1

- IC50 [2]: 35 nM
- IC50 (HCT-116): 1530 nM
- IC50 [1]: 1.2 nM
- IC50 [3]: > 50 nM
- IC50 [4]: > 50 nM
- IC50 (U-87 MG [5]): 1220 nM
SMILES: COc1cccc2c1nc(C(F)F)n2-c1nc(N2CCOCC2)cc(N2CCN(C(=S)SCC(=O)N3CCOCC3)CC2)n1

- IC50 [1]: 1.1 nM
SMILES: CCN(CC)C(=O)CSC(=S)N1CCN(c2nc(N3CCOCC3)nc(-n3c(C(F)F)nc4c(OC)cccc43)n2)CC1

- IC50 (HCT-116): 2780 nM
- IC50 [1]: 0.8 nM
- IC50 (U-87 MG [5]): 1100 nM
SMILES: COc1cccc2c1nc(C(F)F)n2-c1nc(N2CCOCC2)nc(N2CCN(C(=S)SCC(=O)N(C)C)CC2)n1
